According to ChEMBL document CHEMBL1139935, “Discovery of novel indazole-linked triazoles as antifungal agents” (2007):
≈ marks a conversion by molar mass, not a printed value.

Key:
HepG2 [1] = assay: Cytotoxicity against human HepG2 cells at 50 uM by neutral red uptake assay; format: functional
Aspergillus flavus = assay: Antifungal activity against Aspergillus flavus ATCC MYA-1004 by broth microdilution assay; format: functional
Aspergillus fumigatus = assay: Antifungal activity against Aspergillus fumigatus ATCC 16424 by broth microdilution assay; format: functional
Candida tropicalis = assay: Antifungal activity against Candida tropicalis ATCC 750 by broth microdilution assay; format: functional
Cryptococcus neoformans = assay: Antifungal activity against Cryptococcus neoformans ATCC 24065 by broth microdilution assay
Pichia kudriavzevii = assay: Antifungal activity against Candida krusei ATCC 6528 by broth microdilution assay; format: functional
Clavispora lusitaniae = assay: Antifungal activity against Candida lusitaniae ATCC 42720 by broth microdilution assay; format: functional
Candida parapsilosis = assay: Antifungal activity against Candida parapsilosis ATCC 21019 by broth microdilution assay; format: functional; conditions: Lodderomyces parapsilosis
Nakaseomyces glabratus = assay: Antifungal activity against Candida glabrata ATCC 34138 by broth microdilution assay; format: functional
Aspergillus niger = assay: Antifungal activity against Aspergillus niger ATCC 9042 by broth microdilution assay; format: functional
Aspergillus terreus = assay: Antifungal activity against Aspergillus terreus ATCC 28301 by broth microdilution assay; format: functional
Candida albicans [2] = assay: Antifungal activity against Candida albicans ATCC 36082 by broth microdilution assay; format: functional
Candida albicans [3] = assay: Antifungal activity against systemic Candida albicans ATCC 36082 infection model in ICR mouse assessed as survival at 20 mg/kg, po; format: functional
In short: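 C. albicans ATCC 36082 given systemically, about 5 × 10⁵ cells per animal. Oral dosing at 20 mg/kg once daily started 2 h post-infection and continued for 7 consecutive days. Read-out was mean survival days, compared against an untreated infected control group.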

HepG2 [4] = assay: Cytotoxicity against human HepG2 cells by neutral red uptake assay; format: functional
In short: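 Human hepatoma HepG2 cells; neutral red uptake read-out following a previously described protocol; the value is the CC50 (concentration giving half-maximal cytotoxicity); ketoconazole served as reference agent.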

Row | SMILES | inhibition at 50 µM (HepG2 [1]) | MIC80 (Aspergillus flavus) | MIC80 (Aspergillus fumigatus) | MIC80 (Candida tropicalis) | MIC80 (Cryptococcus neoformans) | MIC80 (Pichia kudriavzevii) | MIC80 (Clavispora lusitaniae) | MIC80 (Candida parapsilosis) | MIC80 (Nakaseomyces glabratus) | MIC80 (Aspergillus niger) | MIC80 (Aspergillus terreus) | MIC80 (Candida albicans [2]) | Survival (Candida albicans [3]) | CC50 (HepG2 [4])
1 | Cc1nn([C@H](C)[C@](O)(Cn2cncn2)c2ccc(F)cc2F)c2cccc(F)c12 | 8.1% | > 16 µg/mL | 16 µg/mL (≈ 39.9 µM) | 1 µg/mL (≈ 2.49 µM) | 0.125 µg/mL (≈ 0.311 µM) | 1 µg/mL (≈ 2.49 µM) | 0.125 µg/mL (≈ 0.311 µM) | 0.25 µg/mL (≈ 0.623 µM) | 8 µg/mL (≈ 19.9 µM) | > 16 µg/mL | > 16 µg/mL | ≤ 0.015 µg/mL |  | 
2 | C[C@@H](n1cc2cc(Br)ccc2n1)[C@](O)(Cn1cncn1)c1ccc(F)cc1F |  | 0.5 µg/mL (≈ 1.12 µM) | 0.25 µg/mL (≈ 0.558 µM) | ≤ 0.015 µg/mL | ≤ 0.015 µg/mL | 0.125 µg/mL (≈ 0.279 µM) | ≤ 0.015 µg/mL | ≤ 0.015 µg/mL | 2 µg/mL (≈ 4.46 µM) | 1 µg/mL (≈ 2.23 µM) | 0.5 µg/mL (≈ 1.12 µM) | ≤ 0.015 µg/mL | 13.5 days | 141 µM
3 | Cc1nn([C@H](C)[C@](O)(Cn2cncn2)c2ccc(F)cc2F)c2ccc(C(F)(F)F)cc12 | 2.9% | > 16 µg/mL | > 16 µg/mL | > 8 µg/mL | 1 µg/mL (≈ 2.22 µM) | 4 µg/mL (≈ 8.86 µM) | 0.25 µg/mL (≈ 0.554 µM) | 1 µg/mL (≈ 2.22 µM) | 8 µg/mL (≈ 17.7 µM) | > 16 µg/mL | > 16 µg/mL | ≤ 0.015 µg/mL |  | 
